According to ChEMBL document CHEMBL3045249, “Synthesis of glucose-fipronil conjugate and its phloem mobility” (J Agric Food Chem, 2011):
Values after ≈ are worked out from the molar mass of the structure shown.

Columns and labels:
[1] = system: Phloem; test: Phloem mobility in Ricinus communis (castor bean) seedlings phloem sap assessed as drug level at 200 uM measured 8 hr post dose by DiBAC4 indicator based flow cytometry; format: ADME
In short: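 Protoplasts from cotyledons were isolated by 4 h digestion at 28 °C in cellulase/pectinase with 0.6 M mannitol and MES pH 5.8. They were suspended in buffer with 200 μM compound, or none for control, and shaken at 28 °C for 8 h. Every 2 h, samples were stained with 2 μM DiBAC4(3) for 30 min. Fluorescence of 20000 viable cells was read by flow cytometry (ex 488/em 530 nm) and expressed relative to fresh cells; n = 3, Duncan's test.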

[2] = system: Lower stem; test: Drug metabolism in adult Ricinus communis (castor bean) lower stem assessed as compound conversion to fipronil at 2 mM measured 48 to 72 hr post treatment; format: ADME; settings: 2000 µM
In short: (§1)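 Adult castor bean plants. On each of two fully expanded leaves, 100 mm2 of the adaxial surface was abraded with a Celite slurry, rinsed and blotted dry. 200 μL of aqueous GTF in 0.1% Tween 80/10% acetone was applied per leaf; vehicle alone served as control. After 48 and 72 h, plants were cut into apical leaves, upper stem, lower stem and roots (three replicates). 2 g tissue was acetone-extracted with 15 min sonication. Fipronil was quantified by C18 HPLC (acetonitrile/water 50:50, 1.0 mL/min, 210 nm) against external calibration.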

[3] = system: Phloem; test: Phloem mobility in Ricinus communis (castor bean) seedlings phloem sap assessed as drug level at 200 uM measured 3.5 hr post dose by DiBAC4 indicator based flow cytometry relative to untreated control; format: ADME
[4] = system: Upper stem; test: Drug metabolism in adult Ricinus communis (castor bean) upper stem assessed as compound conversion to fipronil at 2 mM measured 48 to 72 hr post treatment by HPLC-MS method; format: ADME; settings: 2000 µM; in short: as §1
[5] = system: Apical leaf; test: Drug metabolism in adult Ricinus communis (castor bean) apical leaves assessed as compound conversion to fipronil at 2 mM measured 48 to 72 hr post treatment by HPLC-MS method; format: ADME; settings: 2000 µM; in short: as §1
[6] = system: Phloem; test: Phloem mobility in Ricinus communis (castor bean) seedlings phloem sap assessed as drug level at 200 uM measured 7 hr post dose by DiBAC4 indicator based flow cytometry relative to untreated control; format: ADME
[7] = system: Apical leaf; test: Drug metabolism in adult Ricinus communis (castor bean) apical leaves assessed as compound conversion to fipronil at 2 mM measured 48 to 72 hr post treatment; format: ADME; settings: 2000 µM; in short: as §1
[8] = system: Root; test: Drug metabolism in adult Ricinus communis (castor bean) roots assessed as compound conversion to fipronil at 2 mM measured 48 to 72 hr post treatment by HPLC-MS method; format: ADME; settings: 2000 µM; in short: as §1
[9] = system: Root; test: Drug metabolism in adult Ricinus communis (castor bean) roots assessed as compound conversion to fipronil at 2 mM measured 48 to 72 hr post treatment; format: ADME; settings: 2000 µM; in short: as §1
[10] = system: Lower stem; test: Drug metabolism in adult Ricinus communis (castor bean) lower stem assessed as compound conversion to fipronil at 2 mM measured 48 to 72 hr post treatment by HPLC-MS method; format: ADME; settings: 2000 µM; in short: as §1
[11] = system: Upper stem; test: Drug metabolism in adult Ricinus communis (castor bean) upper stem assessed as compound conversion to fipronil at 2 mM measured 48 to 72 hr post treatment; format: ADME; settings: 2000 µM; in short: as §1
[12] = system: Phloem; test: Phloem mobility in Ricinus communis (castor bean) seedlings phloem sap assessed as drug level at 200 uM by HPLC-MS method; format: ADME
In short: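 Six-day castor bean seedlings, endosperm removed. After 1 h the hypocotyl was severed and phloem sap collected from the upper hypocotyl. Sap was analysed by C18 HPLC (acetonitrile/water 50:50, 1.0 mL/min, 210 nm, 25 °C) with external calibration; identity was confirmed by positive-ion APCI-MS.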

[13] = system: Plutella xylostella; test: Insecticidal activity against Plutella xylostella (diamondback moth) third-instar larvae measured 24 hr post dose by leaf disk dipping assay; format: functional; settings: foliar
In short: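 Third-instar larvae, leaf disk dip. Compounds were dissolved in acetone and suspended in water with 0.1% Tween 80. 5.5 cm leaf disks were dipped 30 s and air-dried 2 h, then 10 larvae were placed per dish. Control was 10% acetone/0.1% Tween 80. Incubation at 26 ± 2 °C, 70% RH, 16:8 h light/dark; five replicates. Mortality was scored at 24 h and LC50 derived with 95% confidence limits.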

SMILES	Drug mobility [1]	Drug metabolism [2]	fold change (FC) [3]	Drug metabolism [4]	Drug metabolism [5]	fold change (FC) [6]	Drug metabolism [7]	Drug metabolism [8]	Drug metabolism [9]	Drug metabolism [10]	Drug metabolism [11]	Drug mobility [12]	LC50 [13] [µg/mL]
N#Cc1nn(-c2c(Cl)cc(C(F)(F)F)cc2Cl)c(NCc2cn([C@@H]3O[C@H](CO)[C@@H](O)[C@H](O)[C@H]3O)nn2)c1[S+]([O-])C(F)(F)F (stereo not given in full)	Active	Active	0.25	Active	Active	0.45	Active	Active	Active	Active	Active	Active	–
N#Cc1nn(-c2c(Cl)cc(C(F)(F)F)cc2Cl)c(N)c1[S+]([O-])C(F)(F)F (stereo not given) [FIPRONIL]	Not Active	–	–	–	–	–	–	–	–	–	–	Not Active	21.4 (≈ 48.9 µM)
